Results taken from ChEMBL document CHEMBL1139372, “Docking studies on a new human immunodeficiency virus integrase-Mg-DNA complex: phenyl ring exploration and synthesis of 1H-benzylindole derivatives through fluorine substitutions” (J Med Chem, 2009).

Key:
[1] = test system: Human immunodeficiency virus 1; assay: Antiviral activity against HIV1 3B infected in human MT4 cells assessed as inhibition of virus-induced cytopathic effect by MTT assay; assay type: functional, organism-based; conditions: Human immunodeficiency virus 1, 3B
In short: (§1)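 Human lymphocyte MT-4 cultures infected with HIV-1; HIV-induced cytopathic effect read by MTT assay; EC50 is the concentration reducing cytopathic effect by 50%; average ± SD; SI is CC50/EC50.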

[2] = Selectivity index, ratio of CC50 for human MT4 cells to EC50 for HIV1 3B; assay type: toxicity, cell-based; conditions: read-out: Ratio CC50/EC50; in short: as §1
[3] = target: T1, Human immunodeficiency virus type 1 integrase (Human immunodeficiency virus 1, UniProt Q7ZJM1); assay: Inhibition of HIV1 integrase activity by ELISA
In short: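 In vitro overall integrase reaction measured by enzyme-linked immunosorbent assay; IC50 is the concentration giving 50% inhibition of overall integrase activity; average ± SD.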

[4] = target: T1, Human immunodeficiency virus type 1 integrase; assay: Inhibition of HIV1 integrase strand transfer activity by ELISA
In short: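 Strand transfer step of integration measured in vitro by enzyme-linked immunosorbent assay; IC50 is the concentration giving 50% inhibition of strand transfer; average ± SD.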

[5] = Cytotoxicity against human MT4 cells by MTT assay; assay type: cell-based
In short: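 Uninfected MT-4 cells; viability read by MTT assay; CC50 is the concentration reducing viability by 50%; average ± SD; SI is CC50/EC50.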

T1 sequence (Q7ZJM1 whole entry): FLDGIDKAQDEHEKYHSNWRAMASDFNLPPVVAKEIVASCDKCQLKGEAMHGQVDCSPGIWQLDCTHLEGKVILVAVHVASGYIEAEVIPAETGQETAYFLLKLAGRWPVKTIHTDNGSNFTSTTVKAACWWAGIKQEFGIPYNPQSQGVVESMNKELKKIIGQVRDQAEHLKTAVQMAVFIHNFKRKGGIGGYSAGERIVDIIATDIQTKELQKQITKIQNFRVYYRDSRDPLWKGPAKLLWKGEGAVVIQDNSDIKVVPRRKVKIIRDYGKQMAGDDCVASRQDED

Structure (SMILES) | EC50 [1] [nM] | selectivity ratio [2] | IC50 [3] [nM] | IC50 [4] [nM] | CC50 [5] [nM]
COc1cccc2c1c(C(=O)/C=C(\O)C(=O)O)cn2Cc1ccc(F)cc1 | 590 | 70 |  |  | 
COc1cccc2c1c(C(=O)/C=C(\O)C(=O)O)cn2Cc1c(F)cccc1F | 410 | 108 | 130 | 80 | 44300
COc1cccc2c1c(C(=O)/C=C(\O)C(=O)O)cn2Cc1cccc(F)c1F | 260 | > 68.7 | 10 | 120 | 17500
COc1cccc2c1c(C(=O)/C=C(\O)C(=O)O)cn2Cc1ccc(F)c(F)c1 | 2800 | 25 | 420 | 600 | 71000
CCOC(=O)/C(O)=C/C(=O)c1cn(Cc2cccc(F)c2)c2cccc(OC)c12 | 2210 | 28.5 | 300 | 2260 | 63200
CCOC(=O)/C(O)=C/C(=O)c1cn(Cc2ccc(F)c(F)c2)c2cccc(OC)c12 | 80100 | > 2 | 26500 | 1560 | 125000
CCOC(=O)/C(O)=C/C(=O)c1cn(Cc2cc(F)cc(F)c2)c2cccc(OC)c12 | 5940 | > 5.8 | 1520 | 2740 | 34700
CCOC(=O)/C(O)=C/C(=O)c1cn(Cc2ccc(F)c(F)c2F)c2cccc(OC)c12 | 3150 | > 13 | 3010 | 1150 | 42700
CCOC(=O)/C(O)=C/C(=O)c1cn(Cc2cc(F)ccc2F)c2cccc(OC)c12 | 3150 | 13.1 | 1410 | 400 | 41200
CCOC(=O)/C(O)=C/C(=O)c1cn(Cc2c(F)cccc2F)c2cccc(OC)c12 | 2040 | > 31.1 | 360 | 70 | 63400
CCOC(=O)/C(O)=C/C(=O)c1cn(Cc2ccccc2F)c2cccc(OC)c12 | 1400 | 45.3 | 380 | 720 | 63300
CCOC(=O)/C(O)=C/C(=O)c1cn(Cc2ccc(F)cc2F)c2cccc(OC)c12 | 1950 | 33.7 | 110 | 670 | 65500
CCOC(=O)/C(O)=C/C(=O)c1cn(Cc2cc(F)c(F)c(F)c2)c2cccc(OC)c12 | 3960 | 8.4 | 2000 | 1410 | 33400
COc1cccc2c1c(C(=O)/C=C(\O)C(=O)O)cn2Cc1ccccc1F | 310 | 228 | 70 | 40 | 70500
COc1cccc2c1c(C(=O)/C=C(\O)C(=O)O)cn2Cc1cc(F)c(F)c(F)c1 | 2210 | 10.5 | 60 | 100 | 23300
CCOC(=O)/C(O)=C/C(=O)c1cn(Cc2c(F)ccc(F)c2F)c2cccc(OC)c12 | 4840 | 8.4 | 170 | 820 | 40500
COc1cccc2c1c(C(=O)/C=C(\O)C(=O)O)cn2Cc1cc(F)ccc1F | 410 | 113 | 50 | 20 | 46200
CCOC(=O)/C(O)=C/C(=O)c1cn(Cc2cccc(F)c2F)c2cccc(OC)c12 | 1900 | 11.1 | 5 | 12 | 21100
COc1cccc2c1c(C(=O)/C=C(\O)C(=O)O)cn2Cc1ccc(F)c(F)c1F | 1150 | 19.9 | 140 | 280 | 22800
COc1cccc2c1c(C(=O)/C=C(\O)C(=O)O)cn2Cc1ccc(F)cc1F | 410 | 50.7 | 10 | 20 | 20800
COc1cccc2c1c(C(=O)/C=C(\O)C(=O)O)cn2Cc1cc(F)cc(F)c1 | 2780 | 10.6 | 440 | 240 | 29500
COc1cccc2c1c(C(=O)/C=C(\O)C(=O)O)cn2Cc1cccc(F)c1 | 380 | 175 | 30 | 30 | 65800
COc1cccc2c1c(C(=O)/C=C(\O)C(=O)O)cn2Cc1c(F)ccc(F)c1F | 650 | 75.5 | 130 | 160 | 49400
